Active and inactive are the calls of the source. The rule behind the calls is not given here.
Experiments:
[1] = Selectivity index, ratio of IC50 for human HS895SK cells to EC50 for human CA46 cells measured after 24 hrs by CellTiter-Glo luminescent assay
Method in brief: (§1)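 High-throughput viability screen of test agents across a panel of 22 cancerous and noncancerous human cell lines. Viability was read by CellTiter-Glo luminescence.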

[2] = molecular target: T1, Inhibitor of nuclear factor kappa-B kinase subunit alpha (Homo sapiens) (UniProt O15111); assay: Inhibition of JRA-031 binding to IKKalpha in TNF-alpha-stimulated human HEK293T cells at 1 uM pretreated with compound for 1 hr followed by labeling with JRA-031 for 1 hr followed by stimulation with TNF-alpha for 1 hr by pull down based mass spectrometry; type: cell-based; conditions: HEK-293T
T1 sequence (whole entry): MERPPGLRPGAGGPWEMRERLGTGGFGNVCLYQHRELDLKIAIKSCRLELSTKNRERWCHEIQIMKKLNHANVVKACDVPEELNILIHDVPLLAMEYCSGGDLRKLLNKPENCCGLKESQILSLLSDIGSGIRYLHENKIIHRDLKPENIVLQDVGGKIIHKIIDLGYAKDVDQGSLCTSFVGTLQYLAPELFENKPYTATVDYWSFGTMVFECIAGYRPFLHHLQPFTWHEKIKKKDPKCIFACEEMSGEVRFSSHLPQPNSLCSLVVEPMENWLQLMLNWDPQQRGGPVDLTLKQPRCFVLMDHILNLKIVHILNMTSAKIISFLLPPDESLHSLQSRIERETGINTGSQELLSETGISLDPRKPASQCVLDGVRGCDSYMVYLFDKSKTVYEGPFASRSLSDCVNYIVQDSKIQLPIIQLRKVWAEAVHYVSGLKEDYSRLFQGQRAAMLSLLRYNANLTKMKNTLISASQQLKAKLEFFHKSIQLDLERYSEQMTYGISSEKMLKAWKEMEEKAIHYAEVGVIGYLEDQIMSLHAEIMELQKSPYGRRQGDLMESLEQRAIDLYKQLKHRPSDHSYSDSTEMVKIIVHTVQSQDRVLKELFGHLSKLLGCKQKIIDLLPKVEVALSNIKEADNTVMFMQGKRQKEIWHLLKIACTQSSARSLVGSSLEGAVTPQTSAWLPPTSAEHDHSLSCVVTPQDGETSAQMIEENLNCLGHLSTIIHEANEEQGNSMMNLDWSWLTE

[3] = Selectivity index, ratio of IC50 for human Hs888Lu cells to EC50 for human RC-K8 cells measured after 24 hrs by CellTiter-Glo luminescent assay; type: toxicity; conditions: Hs888Lu cells (IC50) versus RC-K8 cells (EC50); method in brief: as §1
[4] = Cytotoxicity against human Hs895SK cells assessed as reduction in cell viability measured after 24 hrs by CellTiter-Glo luminescent assay; type: cell-based; conditions: Hs 895.Sk; method in brief: as §1
[5] = Inhibition of IKKalpha/IKKbeta in human HEK293T cells transfected with firefly luciferase gene assessed as inhibition of IL-1 beta-stimulated NF-kappaB signalling preincubated for 1 hr followed by IL-1 beta stimulation measured after 3 hrs by luciferase reporter gene assay; type: cell-based; conditions: HEK-293T
[6] = molecular target: T2, Inhibitor of nuclear factor kappa-B kinase subunit beta (Homo sapiens) (UniProt O14920); assay: Inhibition of IKKbeta in human HeLa cells assessed as reduction in IL-1 beta-stimulated IKK beta nuclear translocation at 10 uM pretreated with compound for 4 hrs followed by stimulation with IL-1 beta for 1 hr by immunohistochemical staining/confocal microscopy; type: cell-based
T2 sequence (whole entry): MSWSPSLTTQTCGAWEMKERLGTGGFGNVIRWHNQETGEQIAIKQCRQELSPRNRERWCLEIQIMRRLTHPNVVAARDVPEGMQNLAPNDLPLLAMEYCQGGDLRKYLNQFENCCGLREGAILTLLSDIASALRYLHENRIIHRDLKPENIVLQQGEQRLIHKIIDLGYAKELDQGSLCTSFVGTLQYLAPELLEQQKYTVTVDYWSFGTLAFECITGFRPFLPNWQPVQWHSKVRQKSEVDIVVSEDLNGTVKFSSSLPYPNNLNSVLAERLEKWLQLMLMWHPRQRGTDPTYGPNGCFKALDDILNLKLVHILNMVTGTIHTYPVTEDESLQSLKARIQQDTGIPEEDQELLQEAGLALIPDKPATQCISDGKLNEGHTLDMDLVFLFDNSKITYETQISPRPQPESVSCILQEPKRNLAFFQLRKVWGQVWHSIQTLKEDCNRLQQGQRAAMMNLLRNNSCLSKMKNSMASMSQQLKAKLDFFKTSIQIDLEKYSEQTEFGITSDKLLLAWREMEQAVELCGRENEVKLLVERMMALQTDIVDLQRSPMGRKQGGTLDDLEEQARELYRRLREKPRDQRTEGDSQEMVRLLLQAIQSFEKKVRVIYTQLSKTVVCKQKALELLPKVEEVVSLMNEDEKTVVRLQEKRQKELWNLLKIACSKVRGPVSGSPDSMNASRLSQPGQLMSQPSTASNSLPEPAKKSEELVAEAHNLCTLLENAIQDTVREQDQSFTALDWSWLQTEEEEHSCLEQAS
Method in brief: (§2)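 HeLa cells were pretreated with DMSO or test agent for 4 h, then stimulated with IL-1β (or vehicle) for 1 h. NF-κB pathway members were immunostained with AF488-tagged antibodies, nuclei were counterstained with DAPI, and compartmental localization was imaged by confocal microscopy.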

[7] = Cytotoxicity against human Hs888Lu cells assessed as reduction in cell viability measured after 24 hrs by CellTiter-Glo luminescent assay; type: cell-based; method in brief: as §1
[8] = molecular target: T1, Inhibitor of nuclear factor kappa-B kinase subunit alpha (Homo sapiens); assay: Inhibition of IKKalpha in human HeLa cells assessed as reduction in IL-1 beta-stimulated IKK alpha nuclear translocation at 10 uM pretreated with compound for 4 hrs followed by stimulation with IL-1 beta for 1 hr by immunohistochemical staining/confocal microscopy; type: cell-based; method in brief: as §2
[9] = Selectivity index, ratio of IC50 for human Hs895SK cells to EC50 for human HCC1599 cells measured after 24 hrs by CellTiter-Glo luminescent assay; type: toxicity; conditions: Hs895SK cells (IC50) versus HCC1599 cells (EC50); method in brief: as §1
[10] = tested on: NCI-H446; assay: Cytotoxicity against human NCI-H446 cells assessed as reduction in cell viability measured after 24 hrs by CellTiter-Glo luminescent assay; type: functional, cell-based; conditions: NCI-H446, 24 h; method in brief: as §1
[11] = tested on: SUD4; assay: Cytotoxicity against human SU-DHL-4 cells assessed as reduction in cell viability measured after 24 hrs by CellTiter-Glo luminescent assay; type: functional, cell-based; conditions: SU-DHL-4, 24 h; method in brief: as §1
[12] = molecular target: T1, Inhibitor of nuclear factor kappa-B kinase subunit alpha (Homo sapiens); assay: Inhibition of IKK alpha nuclear translocation in human HEK-293T cells assessed as reduction in IKK alpha level in nucleus at 15 uM pretreated with compound for 1 hr followed by stimulation with IL-1 beta for 3 hrs by western blot analysis; type: subcellular
Method in brief: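 HEK 293T cells were pretreated with vehicle or test agent, then stimulated with IL-1β (or vehicle). Cells were lysed and nuclei separated, and the cytosolic and nuclear fractions were each probed for IKKα and IKKβ by Western blotting.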

[13] = Selectivity index, ratio of IC50 for human Hs578Bst cells to EC50 for human SU-DHL-4 cells measured after 24 hrs by CellTiter-Glo luminescent assay; type: toxicity; conditions: Hs578Bst cells (IC50) versus SU-DHL-4 cells (EC50); method in brief: as §1

## C=C1C[C@]23C[C@@]1(O)CC[C@H]2[C@@]12C=CC(=O)[C@@](C)(C(=O)O1)[C@H]2[C@@H]3C(=O)OC
[1]
  Ratio IC50/EC50: 500
[2]
  inhibition: Active
[3]
  selectivity ratio at 24 h: 500
[4]
  IC50: > 10 µM
[5]
  IC50: 6 µM
[6]
  inhibition: Active
[7]
  IC50: > 10 µM
[8]
  inhibition: Active
[9]
  selectivity ratio at 24 h: 500
[10]
  EC50: 0.061 µM
[11]
  EC50: < 0.04 µM
[12]
  inhibition: Active
[13]
  selectivity ratio at 24 h: 500

— ChEMBL document CHEMBL4725436, “Gibberellin JRA-003: A Selective Inhibitor of Nuclear Translocation of IKKα” (ACS Med Chem Lett, 2020)
